Experimental data as given in ChEMBL document CHEMBL3992534, “Design, Synthesis, and Biological Evaluation of Novel, Non-Brain-Penetrant, Hybrid Cannabinoid CB1R Inverse Agonist/Inducible Nitric Oxide Synthase (iNOS) Inhibitors for the Treatment of Liver Fibrosis” (J Med Chem, 2017).
Activity calls are given as the source filed them. No cut-off for these calls is given here.

Columns and labels:
Cannabinoid receptor 2 = Cannabinoid receptor 2 (Mus musculus, UniProt P47936); assay: Displacement of [3H]CP55940 from mouse CB2R expressed in CHOK1 cell membranes
Sequence of Cannabinoid receptor 2 (P47936 whole entry): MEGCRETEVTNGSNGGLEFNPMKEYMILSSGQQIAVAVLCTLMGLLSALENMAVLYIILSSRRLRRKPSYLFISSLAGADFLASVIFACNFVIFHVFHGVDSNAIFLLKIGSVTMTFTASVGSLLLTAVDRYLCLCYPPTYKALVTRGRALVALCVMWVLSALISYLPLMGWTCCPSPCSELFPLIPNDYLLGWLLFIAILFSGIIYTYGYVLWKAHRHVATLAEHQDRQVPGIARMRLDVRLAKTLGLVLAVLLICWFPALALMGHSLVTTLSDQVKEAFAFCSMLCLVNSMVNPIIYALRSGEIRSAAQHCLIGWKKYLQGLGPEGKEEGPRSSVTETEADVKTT
Method in brief: (§1)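 Displacement binding isotherms with [3H]-CP55940 as labeled ligand on plasma membranes from CHO-K1 cells expressing CB1R or CB2R. Ki was calculated by the Cheng-Prusoff equation. Values are mean ± SEM of 3 independent experiments, each run in triplicate.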

Cannabinoid receptor 1 [1] = molecular target: T1, Cannabinoid receptor 1 (Mus musculus, UniProt P47746); assay: Inverse agonist at mouse brain CB1R expressed in CHOK1 cell membranes assessed as inhibition of CP55940-stimulated [35S]GTP-gammaS binding measured after 60 mins by scintillation spectrometry
T1 sequence (P47746 whole entry): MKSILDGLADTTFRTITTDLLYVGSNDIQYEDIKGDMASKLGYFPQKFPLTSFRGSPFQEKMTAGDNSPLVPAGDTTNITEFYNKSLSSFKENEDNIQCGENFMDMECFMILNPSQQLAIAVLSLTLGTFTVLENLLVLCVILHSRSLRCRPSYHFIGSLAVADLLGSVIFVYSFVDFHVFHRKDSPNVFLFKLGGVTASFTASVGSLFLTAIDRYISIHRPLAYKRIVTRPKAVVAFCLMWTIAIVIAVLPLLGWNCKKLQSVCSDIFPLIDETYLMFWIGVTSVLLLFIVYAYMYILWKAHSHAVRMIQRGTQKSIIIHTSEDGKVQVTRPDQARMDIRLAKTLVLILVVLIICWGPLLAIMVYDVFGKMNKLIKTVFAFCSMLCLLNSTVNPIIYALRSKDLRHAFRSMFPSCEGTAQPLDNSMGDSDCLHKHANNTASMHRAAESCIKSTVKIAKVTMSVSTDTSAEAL

Cannabinoid receptor 1 [2] = molecular target: T1, Cannabinoid receptor 1; assay: Displacement of [3H]CP55940 from mouse brain CB1R expressed in CHOK1 cell membranes; method in brief: as §1
Mus musculus [3] = assay: Antifibrotic activity in BDL-induced CB1R deficient C57Bl6/J mouse liver damage model assessed as reduction in collagen deposition in liver at 3 mg/kg administered once daily via oral gavage by picrosirius red staining based histological analysis; assay type: functional, organism-based
Mus musculus [4] = assay: Antifibrotic activity in BDL-induced wild-type C57Bl6/J mouse liver damage model assessed as reduction in collagen deposition in liver at 30 mg/kg administered once daily via oral gavage by picrosirius staining based histological analysis; assay type: functional, organism-based
Mus musculus [5] = assay: Antifibrotic activity in CCl4-induced C57Bl6/J mouse liver fibrosis model assessed as reduction in iNOS level at 3 mg/kg administered via oral gavage for 4 weeks by immunostaining based method; assay type: functional, organism-based
Mus musculus [6] = assay: Antifibrotic activity in BDL-induced wild-type C57Bl6/J mouse liver damage model assessed as reduction in liver fibrosis at 3 mg/kg administered once daily via oral gavage starting on day 6 post-BDL induction by picrosirius red staining based histological analysis; assay type: functional, organism-based
Mus musculus [7] = assay: Antifibrotic activity in CCl4-induced C57Bl6/J mouse liver fibrosis model assessed as reduction in liver fibrosis at 3 mg/kg administered via oral gavage for 4 weeks by picrosirius red staining based histological analysis; assay type: functional, organism-based
Mus musculus [8] = assay: In vivo antagonist activity at CB1R in C57Bl6/J mouse assessed as induction of anxiogenic behavior at 10 mg/kg administered once daily via oral gavage for 28 days by elevated plus maze test; assay type: functional, organism-based
Mus musculus [9] = assay: Antifibrotic activity in CCl4-induced C57Bl6/J mouse liver fibrosis model assessed as reduction in iNOS level at 10 mg/kg administered via oral gavage for 4 weeks by immunostaining based method; assay type: functional, organism-based
Mus musculus [10] = assay: Antifibrotic activity in CCl4-induced C57Bl6/J mouse liver fibrosis model assessed as reduction in liver fibrosis at 10 mg/kg administered via oral gavage for 4 weeks by picrosirius red staining based histological analysis; assay type: functional, organism-based
[11] = molecular target: T2, Nitric oxide synthase, inducible (Mus musculus) (UniProt P29477); assay: Inhibition of iNOS in mouse RAW264.7 cells assessed as LPS-induced NO production measured after 1 hr by fluorimetric assay; assay type: cell-based
T2 sequence (whole entry): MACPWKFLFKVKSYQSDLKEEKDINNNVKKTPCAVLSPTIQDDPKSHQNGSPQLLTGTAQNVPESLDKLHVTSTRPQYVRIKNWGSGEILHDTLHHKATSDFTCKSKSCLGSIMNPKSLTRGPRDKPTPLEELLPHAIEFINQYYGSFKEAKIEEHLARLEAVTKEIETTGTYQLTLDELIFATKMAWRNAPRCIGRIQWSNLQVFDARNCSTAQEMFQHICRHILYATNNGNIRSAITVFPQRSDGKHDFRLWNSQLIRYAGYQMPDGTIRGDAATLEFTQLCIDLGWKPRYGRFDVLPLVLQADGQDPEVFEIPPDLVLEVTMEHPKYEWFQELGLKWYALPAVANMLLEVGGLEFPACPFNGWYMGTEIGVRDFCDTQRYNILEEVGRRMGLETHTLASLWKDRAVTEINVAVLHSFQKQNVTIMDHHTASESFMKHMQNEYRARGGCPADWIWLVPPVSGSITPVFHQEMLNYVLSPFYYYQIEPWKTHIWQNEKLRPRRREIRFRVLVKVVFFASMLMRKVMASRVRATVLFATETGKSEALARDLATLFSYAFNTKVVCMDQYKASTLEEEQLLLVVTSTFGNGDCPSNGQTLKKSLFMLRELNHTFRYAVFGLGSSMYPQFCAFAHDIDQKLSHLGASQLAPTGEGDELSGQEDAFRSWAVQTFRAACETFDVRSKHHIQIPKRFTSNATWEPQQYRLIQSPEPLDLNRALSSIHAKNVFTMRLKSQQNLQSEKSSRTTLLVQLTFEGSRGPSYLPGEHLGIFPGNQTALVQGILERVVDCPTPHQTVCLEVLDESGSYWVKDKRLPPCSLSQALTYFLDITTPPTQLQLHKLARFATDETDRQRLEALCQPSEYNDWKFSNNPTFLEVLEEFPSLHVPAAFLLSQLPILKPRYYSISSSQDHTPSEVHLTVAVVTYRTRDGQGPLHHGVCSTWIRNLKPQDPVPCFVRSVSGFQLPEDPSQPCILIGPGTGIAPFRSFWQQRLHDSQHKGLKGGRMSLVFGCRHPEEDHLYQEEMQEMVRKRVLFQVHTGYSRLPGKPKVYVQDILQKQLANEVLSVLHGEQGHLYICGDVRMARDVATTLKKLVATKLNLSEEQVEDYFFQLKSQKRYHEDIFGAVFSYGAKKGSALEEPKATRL

[12] = molecular target: T2, Nitric oxide synthase, inducible (Mus musculus); assay: Inhibition of iNOS in mouse RAW264.7 cells assessed as interferon gamma-induced NO production measured after 1 hr by fluorimetric assay; assay type: cell-based

SMILES	Ki (Cannabinoid receptor 2) [nM]	IC50 (Cannabinoid receptor 1 [1]) [nM]	other results
Cc1c(C(=O)NN2CCCCC2)nn(-c2ccc(Cl)cc2Cl)c1-c1ccc(Cl)cc1			Activity (Mus musculus [3]): inactive; Activity (Mus musculus [4]): Active; Activity (Mus musculus [5]): inactive; Activity (Mus musculus [6]): inactive; Activity (Mus musculus [7]): Active; Activity (Mus musculus [8]): Active
CS/C(N)=N\C(=N/S(=O)(=O)c1ccc(C(F)(F)F)cc1)N1CC(c2ccccc2)C(c2ccc(Cl)cc2)=N1 (stereo not given)	> 1000	97	Ki (Cannabinoid receptor 1 [2]): 63 nM
N/C(=N/C(=N\S(=O)(=O)c1ccc(Cl)cc1)N1CC(c2ccccc2)C(c2ccc(Cl)cc2)=N1)c1ccncc1 (stereo not given)	> 1000	603	
N/C(COc1ccccc1)=N/C(=N\S(=O)(=O)c1ccc(Cl)cc1)N1CC(c2ccccc2)C(c2ccc(Cl)cc2)=N1 (stereo not given)	> 1000	125	
C/C(N)=N\C(=N/S(=O)(=O)c1ccc(Cl)cc1)N1C[C@@H](c2ccccc2)C(c2ccc(Cl)cc2)=N1			Activity (Mus musculus [9]): Active; Activity (Mus musculus [10]): Active; inhibition [11]: Active; inhibition [12]: Active
CC(C)S/C(N)=N\C(=N/S(=O)(=O)c1ccc(Cl)cc1)N1CC(c2ccccc2)C(c2ccc(Cl)cc2)=N1 (stereo not given)	> 1000	395	
C/C(N)=N\C(=N/S(=O)(=O)c1ccc(OC(F)(F)F)cc1)N1CC(c2ccccc2)C(c2ccc(Cl)cc2)=N1 (stereo not given)	> 1000	76	
CNC(=NS(=O)(=O)c1ccc(Cl)cc1)N1CC(c2ccccc2)C(c2ccc(Cl)cc2)=N1 (stereo not drawn) [RAC-IBIPINABANT]		76	Ki (Cannabinoid receptor 1 [2]): 8.1 nM
N/C(=N/C(=N\S(=O)(=O)c1ccc(Cl)cc1)N1CC(c2ccccc2)C(c2ccc(Cl)cc2)=N1)SCCc1ccccc1 (stereo not given)	> 1000	441	
CCS/C(N)=N\C(=N/S(=O)(=O)c1ccc(Cl)cc1)N1CC(c2ccccc2)C(c2ccc(Cl)cc2)=N1 (stereo not given)	> 1000	534	
COc1ccc(S(=O)(=O)/N=C(\N=C(/C)N)N2CC(c3ccccc3)C(c3ccc(Cl)cc3)=N2)cc1 (stereo not given)	> 1000	70	
C/C(N)=N\C(=N/S(=O)(=O)c1ccc(C(C)C)cc1)N1CC(c2ccccc2)C(c2ccc(Cl)cc2)=N1 (stereo not given)	> 1000	90	Ki (Cannabinoid receptor 1 [2]): 10 nM
N/C(=N/C(=N\S(=O)(=O)c1ccc(Cl)cc1)N1CC(c2ccccc2)C(c2ccc(Cl)cc2)=N1)c1cccs1 (stereo not given)	> 1000	101	
C/C(N)=N\C(=N/S(=O)(=O)c1ccc(C)cc1)N1CC(c2ccccc2)C(c2ccc(Cl)cc2)=N1 (stereo not given)	> 1000	113	
CS/C(N)=N\C(=N/S(=O)(=O)c1ccc(I)cc1)N1CC(c2ccccc2)C(c2ccc(Cl)cc2)=N1 (stereo not given)	> 1000	65	Ki (Cannabinoid receptor 1 [2]): 10 nM
N/C(=N/C(=N\S(=O)(=O)c1ccc(Cl)cc1)N1CC(c2ccccc2)C(c2ccc(Cl)cc2)=N1)c1ccc(Br)cc1 (stereo not given)	> 1000		
C/C(N)=N\C(=N/S(=O)(=O)c1ccc(I)cc1)N1CC(c2ccccc2)C(c2ccc(Cl)cc2)=N1 (stereo not given)	> 1000	65	
CS/C(N)=N\C(=N/S(=O)(=O)c1ccc(Cl)cc1)N1CC(c2ccccc2)C(c2ccc(Cl)cc2)=N1 (stereo not given)	> 1000		
CC(C)/C(N)=N\C(=N/S(=O)(=O)c1ccc(Cl)cc1)N1CC(c2ccccc2)C(c2ccc(Cl)cc2)=N1 (stereo not given)	> 1000	> 1000	
C/C(N)=N\C(=N/S(=O)(=O)c1ccc(Br)cc1)N1CC(c2ccccc2)C(c2ccc(Cl)cc2)=N1 (stereo not given)	> 1000	19	
C/C(N)=N\C(=N/S(=O)(=O)c1ccc(Cl)cc1)N1CC(c2ccccc2)C(c2ccc(Cl)cc2)=N1 (stereo not given)	> 1000		
N/C(=N/C(=N\S(=O)(=O)c1ccc(Cl)cc1)N1CC(c2ccccc2)C(c2ccc(Cl)cc2)=N1)C1CC1 (stereo not given)	> 1000	241	
N/C(=N/C(=N\S(=O)(=O)c1ccc(Cl)cc1)N1CC(c2ccccc2)C(c2ccc(Cl)cc2)=N1)SCc1ccccc1 (stereo not given)	> 1000	213	
CC(C)(C)/C(N)=N\C(=N/S(=O)(=O)c1ccc(Cl)cc1)N1CC(c2ccccc2)C(c2ccc(Cl)cc2)=N1 (stereo not given)	> 1000	182	

Now from value to molecule, other results behind:

Ki (Cannabinoid receptor 2) [nM]	IC50 (Cannabinoid receptor 1 [1]) [nM]	SMILES	other results
250	292	N/C(=N/C(=N\S(=O)(=O)c1ccc(Cl)cc1)N1CC(c2ccccc2)C(c2ccc(Cl)cc2)=N1)c1cccc(Br)c1 (stereo not given)	
> 1000	2640	N/C(=N/C(=N\S(=O)(=O)c1ccc(Cl)cc1)N1CC(c2ccccc2)C(c2ccc(Cl)cc2)=N1)SCCCc1ccccc1 (stereo not given)	
> 1000	33	N/C(=N/C(=N\S(=O)(=O)c1ccc(Cl)cc1)N1CC(c2ccccc2)C(c2ccc(Cl)cc2)=N1)c1ccccn1 (stereo not given)	Ki (Cannabinoid receptor 1 [2]): 26 nM
> 1000	686	C/C(N)=N\C(=N/S(=O)(=O)c1ccc(F)cc1)N1CC(c2ccccc2)C(c2ccc(Cl)cc2)=N1 (stereo not given)	
106	22	N/C(=N/C(=N\S(=O)(=O)c1ccc(Cl)cc1)N1CC(c2ccccc2)C(c2ccc(Cl)cc2)=N1)c1ccc(F)cc1F (stereo not given)	
107	72	N/C(=N/C(=N\S(=O)(=O)c1ccc(Cl)cc1)N1CC(c2ccccc2)C(c2ccc(Cl)cc2)=N1)c1ccccc1F (stereo not given)	
> 1000	2670	CS/C(N)=N\C(=N/S(=O)(=O)c1ccc2ccccc2c1)N1CC(c2ccccc2)C(c2ccc(Cl)cc2)=N1 (stereo not given)	Ki (Cannabinoid receptor 1 [2]): 29 nM
> 1000	226	N/C(=N/C(=N\S(=O)(=O)c1ccc(Cl)cc1)N1CC(c2ccccc2)C(c2ccc(Cl)cc2)=N1)C12CC3CC(CC(C3)C1)C2 (stereo not given)	
> 1000	40	C/C(N)=N\C(=N/S(=O)(=O)c1ccc(C(F)(F)F)cc1)N1CC(c2ccccc2)C(c2ccc(Cl)cc2)=N1 (stereo not given)	Ki (Cannabinoid receptor 1 [2]): 5.7 nM
> 1000	118	C/C(N)=N\C(=N/S(=O)(=O)c1ccc2ccccc2c1)N1CC(c2ccccc2)C(c2ccc(Cl)cc2)=N1 (stereo not given)	
161	33	COc1cccc(/C(N)=N\C(=N/S(=O)(=O)c2ccc(Cl)cc2)N2CC(c3ccccc3)C(c3ccc(Cl)cc3)=N2)c1 (stereo not given)	
> 1000	30	C/C(N)=N\C(=N/S(=O)(=O)c1ccc(C(C)(C)C)cc1)N1CC(c2ccccc2)C(c2ccc(Cl)cc2)=N1 (stereo not given)	
> 1000	2040	C/C(N)=N\C(=N/S(=O)(=O)c1ccccc1)N1CC(c2ccccc2)C(c2ccc(Cl)cc2)=N1 (stereo not given)	
1000	117	N/C(=N/C(=N\S(=O)(=O)c1ccc(Cl)cc1)N1CC(c2ccccc2)C(c2ccc(Cl)cc2)=N1)c1ccccc1 (stereo not given)	
158	18	N/C(=N/C(=N\S(=O)(=O)c1ccc(Cl)cc1)N1CC(c2ccccc2)C(c2ccc(Cl)cc2)=N1)c1ccc(Cl)cc1 (stereo not given)	Ki (Cannabinoid receptor 1 [2]): 10 nM
173	116	N/C(=N/C(=N\S(=O)(=O)c1ccc(Cl)cc1)N1CC(c2ccccc2)C(c2ccc(Cl)cc2)=N1)c1ccc(F)cc1 (stereo not given)	
